Hits are enriched below; roughly 2.3% of the tested compounds scored in any of these assays.
PP5 primary: PP5 phosphatase inhibitors, primary screen, biochemical, fluorescence; Serine/threonine-protein phosphatase 5 (Homo sapiens), P53041; purified PP5c, OMFP substrate fluorescence; inhibition, % at 6.7 µM; 320,000 tested, 0.18% active; AID 1987, 2009;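 active = inhibition above the campaign's mean inhibition across all tested compounds plus 3 SD, cut at about 9.5% in these data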
PREPL inh: PREPL enzyme inhibitors, primary screen, biochemical, fluorescence polarization | recombinant PREPL, fluorescence polarization activity-based probe | inhibition, % at 5.96 µM | 320,000 tested, 0.68% active | AID 2751, 2010; in the data active = inhibition above about 43%
UBC13 inh: UBC13 polyubiquitin chain formation inhibitors, primary screen, biochemical, TR-FRET, uHTS; Ubiquitin-conjugating enzyme E2 N (Homo sapiens), P61088; inhibition, % at 20 µM; 330,000 tested, 0.47% active; AID 485273, 2010; in the data active = inhibition above about 45%, passing the limit was not always enough; inconclusive = no clear call, values can overlap the other calls
Target sequence (P61088 whole entry, looked up): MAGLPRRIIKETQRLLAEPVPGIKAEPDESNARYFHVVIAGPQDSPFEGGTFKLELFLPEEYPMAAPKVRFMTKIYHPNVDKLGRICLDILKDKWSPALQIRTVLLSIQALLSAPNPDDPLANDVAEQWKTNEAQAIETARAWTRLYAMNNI
UCH37 DUB inh: inhibitors of human UCH37 deubiquitinase, primary screen, biochemical, Ub-AMC cleavage, fluorescence. Ubiquitin carboxyl-terminal hydrolase isozyme L5 (Homo sapiens), Q9Y5K5. purified proteasome/UCH37. inhibition, % (no concentration beside the values). 330,000 tested, 0.33% active. AID 588478, 2011;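 active = mean inhibition over replicate wells above about 20%, limit read from the data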
Target sequence (Q9Y5K5 whole entry, looked up): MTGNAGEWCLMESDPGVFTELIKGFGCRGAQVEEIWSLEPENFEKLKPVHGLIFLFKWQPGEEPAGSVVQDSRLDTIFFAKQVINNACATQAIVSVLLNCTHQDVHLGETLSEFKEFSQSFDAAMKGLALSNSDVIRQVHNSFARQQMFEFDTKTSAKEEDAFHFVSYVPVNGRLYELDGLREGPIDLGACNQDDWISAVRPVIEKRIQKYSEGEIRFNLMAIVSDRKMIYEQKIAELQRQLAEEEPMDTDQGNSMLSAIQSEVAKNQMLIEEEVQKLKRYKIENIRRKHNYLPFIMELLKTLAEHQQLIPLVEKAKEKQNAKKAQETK
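Test system – human UCH37 enzyme supplied as purified proteasome complex · Incubation – 30 min preincubation with enzyme, 25 min cleavage at room temperature · Detection – AMC fluorescence from Ub-AMC cleavage, excitation 355 nm, emission 460 nm · Benchmarks – no-proteasome wells (full inhibition) and compound-free wells (no inhibition)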
CTSL1 counter: Fasciola hepatica cathepsin L1 inhibitors, primary screen, counter-screen for PFM18AAP inhibitor project, biochemical, QFRET, fluorogenic peptide substrate | recombinant F. hepatica cathepsin L1, Z-Leu-Arg-MCA fluorescence | inhibition, % at 5.96 µM | 300,000 tested, 0.49% active;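 active = inhibition above the mean of all tested compounds plus 3 SD, set per screening campaign, cut at about 17% in these data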
PP1 inh: PP1-alpha phosphatase inhibitors, primary screen, counter-screen for PP5 inhibitor project, biochemical, fluorescence, OMFP substrate, single point. 320,000 tested, 0.9% active. inhibition, % at 6.7 µM. Serine/threonine-protein phosphatase PP1-alpha catalytic subunit (Homo sapiens), P62136. purified PP1alpha;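 active = inhibition above the mean inhibition of all tested compounds plus 3 SD, computed separately for each screening campaign, cut at about 15% in these data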
PP1 confirm: PP1 phosphatase inhibitors, confirmation, biochemical, fluorescence, OMFP substrate, triplicate; shares compounds with PP1 inh; purified PP1alpha; inhibition, % at 6.7 µM; 1,900 tested, 52% active; AID 2358, 2010;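 active = mean PP1 inhibition above a set limit taken from the earlier primary screen, cut at about 15% in these data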
PP5 counter: PP5 phosphatase inhibition by PP1 hits, confirmation, counter-screen for PP1 inhibitor project, biochemical, fluorescence, triplicate; purified PP5c, OMFP fluorescence; inhibition, % at 6.7 µM; 1,900 tested, 4% active; shares compounds with PP1 inh;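 active = mean PP5 inhibition over triplicate wells above about 9.5% taken from the earlier PP1 screen, limit read from the data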
A number is an active result; 0 = inactive; ? = inconclusive; - = no result given.

SMILES	PP5 primary	PREPL inh	UBC13 inh	UCH37 DUB inh	CTSL1 counter	PP1 inh	PP1 confirm	PP5 counter
Cc1ccc(C(=O)NCC(=O)OCC(=O)c2ccc3c(c2)NC(=O)CO3)cc1C	0	0	0	0	0	0	-	-
Nc1nc2ccccc2n1N=Cc1cccnc1	-	-	-	0	-	-	-	-
CC(=O)C(=NNc1ccc(Cl)cc1Cl)Sc1cccc2cccnc12	-	-	-	0	-	-	-	-
CCC(=O)N1CCN(c2ccccc2NC(=O)c2ccc(-c3cccc([N+](=O)[O-])c3)o2)CC1	0	0	0	0	0	19.0	17.1	0
CC(CC(=O)Nc1ccccc1-c1ccccc1)=NNC(=O)COc1ccc(C)cc1Br	-	-	-	0	-	-	-	-
CCC1=NNc2cccc3c(OC)ccc1c23	0	0	0	0	0	32.8	0	0
OCC(CO)(CO)N=Cc1c(O)ccc2ccccc12	0	0	0	0	0	0	-	-
CCOC(=O)c1cc(-c2ccccc2)sc1NC(=O)COC(=O)c1ccc(Cl)c(S(N)(=O)=O)c1	0	0	0	0	0	0	-	-
N#Cc1ccc(C(CC(=O)O)N2Cc3ccccc3C2=O)cc1 (stereo not given)	0	0	0	0	0	0	-	-
Cc1ccccc1OCCC(=O)OCC(=O)NC(=O)c1ccccc1	0	0	0	0	0	22.5	0	0
Cn1cccc1CC(=O)NN=C/C=C/c1ccco1	-	-	-	0	-	-	-	-
O=C1N=C(N2CCN(c3cccc4ccccc34)CC2)S/C1=C/c1cccs1	0	0	0	0	0	23.6	18.9	0
Clc1ccc(C2=Nn3c(nnc3-c3cc(-c4ccccc4)n[nH]3)SC2)cc1	0	0	0	0	0	23.2	16.2	0
CN(C)S(=O)(=O)c1ccc(C(=O)NCC(=O)NN=Cc2cccs2)cc1	-	-	-	0	-	-	-	-
O=C(O)c1ccccc1-c1nc(-c2ccccc2)c(-c2ccccc2)[nH]1	0	0	0	0	0	0	-	-
CCOC(=O)C1=C(C)N=c2sc(=Cc3ccc(OC(C)=O)cc3)c(=O)n2C1/C=C/c1ccccc1 (stereo not given)	-	-	-	0	-	-	-	-
Cc1ccc2nc(-c3ccc(SCC(=O)Nc4nnc(C)s4)nc3)[nH]c2c1	0	0	0	0	0	20	25	0
CCN(CC)CCNC(=O)C(=O)Nc1cc2c3c(c1)CCN3C(=O)CC2	0	0	0	0	0	18.1	0	0
COc1ccccc1NS(=O)(=O)c1cccc(C(=O)N/N=C/c2ccc3c(c2)OCCO3)c1	0	0	0	-	0	0	-	-
CCC(=NOC(=O)c1ccc(OC(C)C)cc1)c1ccc(C)cc1	-	-	-	0	-	-	-	-
Cc1ccc(-n2c(C)cc(C=NNC(=O)CN(c3ccc(C)cc3C)S(C)(=O)=O)c2C)cc1	-	-	-	0	-	-	-	-
CN(c1ccccc1)S(=O)(=O)c1ccc(C(=O)Nc2nnc(C3CC3)o2)cc1	0	0	0	0	0	22	19	0
CN(CCCCCC(=O)C=NO)Cc1ccccc1	-	-	-	0	-	-	-	-
O=C(Nc1nc(-c2ccccn2)cs1)c1cccc(-n2cnnn2)c1	0	0	0	0	0	27.1	21.3	0
CC(C)c1ccc2c(c1)C(N1CCNCC1)Cc1ccc(F)cc1S2 (stereo not given)	0	0	0	0	0	19	0	0
SMILES	PP5 primary	PREPL inh	UBC13 inh	UCH37 DUB inh	CTSL1 counter	PP1 inh	PP1 confirm	PP5 counter
CC1CCN(Cc2c(C(=O)N/N=C/c3ccccc3O)nnn2-c2nonc2N)CC1	0	0	0	-	0	22	17	0
CCOc1ccc(CN2CCNC(=O)C2CC(=O)NC2CCCCCC2)cc1 (stereo not given)	0	0	0	0	0	18	0	0
CC(=O)c1ccc(N2CCN(C(=O)c3ccc(Cn4c(=S)[nH]c5ccc(N6CCOCC6)cc5c4=O)cc3)CC2)cc1	0	0	0	0	0	45.4	29.5	0
COc1ccc(CC(=O)Nc2c3c(nn2-c2ccccc2C)CS(=O)C3)cc1 (stereo not given)	0	0	0	0	0	22	0	0
COc1ccc(NC(=O)CN2C(=O)NC(C)(c3ccccc3)C2=O)cc1Cl (stereo not given)	0	0	0	0	0	0	0	0
CCOC(=O)N1CCN(S(=O)(=O)c2ccc(C(=O)NNc3nc4c(C)cc(C)cc4s3)cc2)CC1	0	0	0	0	0	30.7	18.9	0
c1ccc(-c2n[nH]c(-c3ccccn3)n2)nc1	0	0	0	0	0	27.3	23.3	0
N#CCCn1cc(C=NNC(N)=S)c(-c2ccc(Br)cc2)n1	-	-	-	0	-	-	-	-
CCOC(=O)CC1(NC(=O)C2CCC(=O)N(CCc3ccccc3)C2)CCCCC1 (stereo not given)	0	0	0	0	0	20.2	0	0
COc1ccc(OCCCC(=O)Nc2nc(-c3ccccn3)cs2)cc1	0	0	0	0	0	43	50	0
O=c1[nH]c(NNC(=S)NCc2ccccc2)nc2c1C1(CCCCC1)Cc1ccccc1-2	0	0	0	0	0	0	-	-
O=C(NN=Cc1cccnc1)c1ccc([N+](=O)[O-])cc1	-	-	-	0	-	-	-	-
Fc1cccc(Cl)c1CSc1ccc(-c2cccnc2)nn1	0	0	0	0	0	58.2	0	0
N=C1C(c2nc3ccccc3s2)=C(O)CN1NC(=O)c1ccccc1[N+](=O)[O-]	0	0	0	0	0	21	25	0
CCCCNc1c(-c2ccc(OC)c(SC3CCCCC3)c2)nc2cnccn12	0	0	0	0	0	25.7	16.9	0
Cc1ccc(NC(=S)N/N=C/c2c(C)[nH]c3ccccc23)cc1	0	0	0	-	0	0	-	-
O=C(CC(=O)Nc1cccc(Cl)c1)NN=Cc1ccccc1	-	-	-	0	-	-	-	-
O=C1C(=O)N(c2cccc(Cl)c2)C(c2ccccc2[N+](=O)[O-])/C1=C(\O)c1ccccc1 (stereo not given)	0	0	0	0	0	0	0	0
CC1(c2ccccc2)CC(C)(C)N2C(=O)C(=O)c3cccc1c32 (stereo not given)	0	0	0	-	0	24	18	0
O=C(CSc1nnc2c(n1)[nH]c1ccccc12)NCc1ccccc1F	0	0	0	0	0	23	0	0
CN(CC1CCCO1)S(=O)(=O)c1ccc(C(=O)Nc2nnc(-c3ccccc3)o2)cc1 (stereo not given)	0	0	0	0	0	0	-	-
